Test [1] concerns the target 5-hydroxytryptamine receptor 2A (Rattus norvegicus, UniProt P14842). Briefly: Displacement of [3H]ketanserin from 5HT2A receptor in Sprague-Dawley albinus rat frontal cortex membranes after 15 mins. Summed up:
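Rat frontal cortex membranes (male Sprague–Dawley, 180–200 g). Nonspecific binding was set with 1 μM cinanserin.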
On the technique in general: Loss of bound radioactivity is the signal in a displacement assay; it reports binding, not function.

The target in test [2] is T1, 5-hydroxytryptamine receptor 3A (Rattus norvegicus, UniProt P35563).
T1 sequence (P35563 whole entry): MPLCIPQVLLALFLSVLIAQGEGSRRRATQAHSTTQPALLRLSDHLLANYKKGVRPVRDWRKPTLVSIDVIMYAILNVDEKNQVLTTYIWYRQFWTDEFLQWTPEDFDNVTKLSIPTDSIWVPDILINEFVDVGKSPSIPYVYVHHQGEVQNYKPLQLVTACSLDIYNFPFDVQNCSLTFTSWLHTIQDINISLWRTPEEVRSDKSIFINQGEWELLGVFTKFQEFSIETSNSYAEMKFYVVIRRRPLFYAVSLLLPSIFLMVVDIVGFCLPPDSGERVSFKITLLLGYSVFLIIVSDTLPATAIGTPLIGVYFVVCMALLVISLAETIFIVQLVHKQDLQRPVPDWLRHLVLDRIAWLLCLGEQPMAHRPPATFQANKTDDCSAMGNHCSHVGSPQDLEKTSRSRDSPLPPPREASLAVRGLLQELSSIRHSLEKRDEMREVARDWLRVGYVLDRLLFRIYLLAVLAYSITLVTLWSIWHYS
Briefly: Displacement of [3H]-LY278584 from 5HT3 receptor in Sprague-Dawley albinus rat cerebral cortex membranes after 30 mins.

The target of test [3] is D(2) dopamine receptor (Rattus norvegicus, UniProt P61169). As to the kind of experiment: Displacement of [3H]spiperone from dopamine D2 receptor in Sprague-Dawley albinus rat striatal membranes after 15 mins.
Sequence of D(2) dopamine receptor (P61169 whole entry): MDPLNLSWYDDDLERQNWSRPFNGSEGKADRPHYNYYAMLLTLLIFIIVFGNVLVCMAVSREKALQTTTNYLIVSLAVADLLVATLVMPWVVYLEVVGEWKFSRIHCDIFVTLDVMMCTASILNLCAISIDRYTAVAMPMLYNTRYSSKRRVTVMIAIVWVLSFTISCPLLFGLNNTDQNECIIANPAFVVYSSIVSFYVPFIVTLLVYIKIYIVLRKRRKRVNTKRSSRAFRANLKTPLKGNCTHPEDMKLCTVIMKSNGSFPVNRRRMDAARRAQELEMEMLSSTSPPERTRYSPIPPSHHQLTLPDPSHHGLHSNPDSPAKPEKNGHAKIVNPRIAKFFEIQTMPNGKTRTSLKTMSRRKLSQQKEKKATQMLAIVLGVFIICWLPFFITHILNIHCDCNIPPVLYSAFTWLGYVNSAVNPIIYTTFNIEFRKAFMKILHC
The target in test [4] is 5-hydroxytryptamine receptor 4 (Rattus norvegicus, UniProt Q62758). Briefly: Displacement of [3H]GR113808 from 5HT4 receptor in Sprague-Dawley albinus rat striatal membranes after 30 mins by scintillation counting.
Sequence of 5-hydroxytryptamine receptor 4 (Q62758 whole entry): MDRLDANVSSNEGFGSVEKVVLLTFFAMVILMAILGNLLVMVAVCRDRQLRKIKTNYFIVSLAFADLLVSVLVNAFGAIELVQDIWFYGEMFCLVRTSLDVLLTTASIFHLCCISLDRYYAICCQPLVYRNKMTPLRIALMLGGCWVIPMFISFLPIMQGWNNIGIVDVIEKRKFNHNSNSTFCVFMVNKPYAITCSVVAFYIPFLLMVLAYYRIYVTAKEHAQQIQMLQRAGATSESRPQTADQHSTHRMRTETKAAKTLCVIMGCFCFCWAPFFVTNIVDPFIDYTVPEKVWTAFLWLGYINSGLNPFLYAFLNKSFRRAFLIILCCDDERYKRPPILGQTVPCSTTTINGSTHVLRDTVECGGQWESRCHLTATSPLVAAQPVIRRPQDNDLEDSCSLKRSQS
Test [5] concerns the target 5-hydroxytryptamine receptor 7 (Rattus norvegicus, UniProt P32305). As to the kind of experiment: Displacement of [3H]-5-CT from 5HT7 receptor in Sprague-Dawley albinus rat hyphalamic membranes after 120 mins.
The target of test [6] is T2, 5-hydroxytryptamine receptor 1A (Rattus norvegicus, UniProt P19327).
T2 sequence (P19327 whole entry): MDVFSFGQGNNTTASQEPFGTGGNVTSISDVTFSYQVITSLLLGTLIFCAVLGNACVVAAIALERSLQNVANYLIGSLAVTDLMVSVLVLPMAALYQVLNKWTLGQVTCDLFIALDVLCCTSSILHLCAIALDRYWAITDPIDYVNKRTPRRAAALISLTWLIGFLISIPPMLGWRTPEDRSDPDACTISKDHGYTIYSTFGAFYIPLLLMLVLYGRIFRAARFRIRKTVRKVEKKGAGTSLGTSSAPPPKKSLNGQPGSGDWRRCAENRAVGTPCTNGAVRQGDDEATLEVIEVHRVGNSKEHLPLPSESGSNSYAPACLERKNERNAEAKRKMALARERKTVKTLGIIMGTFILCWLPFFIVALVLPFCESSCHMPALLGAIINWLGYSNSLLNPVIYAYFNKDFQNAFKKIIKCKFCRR
As to the kind of experiment: Displacement of [3H]-8-OH-DPAT from 5-HT1A receptor in Sprague-Dawley albinus rat cerebral cortex membranes after 15 mins.

The structures appear in SMILES notation. Some results are limits rather than exact numbers.

Sequence of 5-hydroxytryptamine receptor 2A (P14842 whole entry): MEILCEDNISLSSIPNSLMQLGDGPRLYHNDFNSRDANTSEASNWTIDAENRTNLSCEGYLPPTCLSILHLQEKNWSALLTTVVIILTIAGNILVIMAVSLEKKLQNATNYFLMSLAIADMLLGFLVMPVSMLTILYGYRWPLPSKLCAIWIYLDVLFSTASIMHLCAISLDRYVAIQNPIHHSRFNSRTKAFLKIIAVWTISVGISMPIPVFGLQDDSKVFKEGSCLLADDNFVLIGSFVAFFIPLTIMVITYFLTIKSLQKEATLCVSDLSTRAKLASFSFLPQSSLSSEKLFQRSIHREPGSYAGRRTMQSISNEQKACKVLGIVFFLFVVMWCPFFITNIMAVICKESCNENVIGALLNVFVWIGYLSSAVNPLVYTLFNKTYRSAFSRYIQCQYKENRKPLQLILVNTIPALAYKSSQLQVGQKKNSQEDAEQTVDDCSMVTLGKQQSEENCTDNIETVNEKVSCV
Sequence of 5-hydroxytryptamine receptor 7 (P32305 whole entry): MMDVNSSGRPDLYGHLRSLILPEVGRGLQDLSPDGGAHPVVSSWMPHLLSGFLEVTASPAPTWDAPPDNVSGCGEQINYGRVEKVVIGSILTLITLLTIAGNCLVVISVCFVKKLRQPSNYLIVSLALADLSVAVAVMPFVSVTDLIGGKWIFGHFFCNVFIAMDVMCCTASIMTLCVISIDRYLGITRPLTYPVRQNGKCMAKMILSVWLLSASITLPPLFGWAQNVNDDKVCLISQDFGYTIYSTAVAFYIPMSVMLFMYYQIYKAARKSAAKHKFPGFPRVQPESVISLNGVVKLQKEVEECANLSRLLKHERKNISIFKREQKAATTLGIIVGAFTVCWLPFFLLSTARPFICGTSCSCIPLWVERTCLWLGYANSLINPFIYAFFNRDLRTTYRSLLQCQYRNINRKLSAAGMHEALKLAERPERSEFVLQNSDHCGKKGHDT

In test [1], `O=c1n(CCCCNCC2CCc3ccccc3O2)c(O)c2n1CSC2` (stereo not given) returned a Ki greater than 1 µM.

Take `O=c1n(CCCCNCC2CCc3ccccc3O2)c(O)c2n1CCCC2` (stereo not given): the Ki in test [2] and in test [1] was greater than 1 µM each time.

As to `O=c1n(CCCCNCc2ccc3ccccc3n2)c(O)c2n1CCC2`, the Ki in test [2] and in test [1] was greater than 1 µM throughout.

As for `O=c1n(CCCCNCCc2ccc3ccccc3c2)c(O)c2n1CCC2`, the Ki in test [2] and in test [3] was greater than 1 µM in each case.

As to `O=c1n(CCCCNCc2ccc3ccccc3c2)c(O)c2n1CCC2`, the Ki in test [1] is greater than 1 µM.

On to `O=c1n(CCCCNCCc2cccc3ccccc23)c(O)c2n1CCC2`, for which the Ki in test [2] was greater than 1 µM; in test [4] it was greater than 1 µM; in test [5] it was greater than 1 µM; in test [1], greater than 1 µM; in test [6] it was 0.028 µM; in test [3], greater than 1 µM.

As to `O=c1scc(O)n1CCCCCCCCNCC1CCc2ccccc2O1` (stereo not given), in test [1], the Ki was greater than 1 µM.

For `O=c1scc(O)n1CCCCCCNCC1CCc2ccccc2O1` (stereo not given), the Ki in test [1] is greater than 1 µM.

The molecule `O=c1scc(O)n1CCCCCNCC1CCc2ccccc2O1` (stereo not given) returned a Ki in test [1] greater than 1 µM.

For the molecule `O=c1n(Cc2cccc(CNCC3CCc4ccccc4O3)c2)c(O)c2n1CCC2` (stereo not given), the Ki in test [2] and in test [1] was greater than 1 µM throughout.

`O=c1n(Cc2ccc(CNCC3CCc4ccccc4O3)cc2)c(O)c2n1CCC2` (stereo not given): the inhibition constant Ki in test [2] is greater than 1 µM; in test [1] it was greater than 1 µM; in test [6] it was 0.028 µM.

With `O=c1n(CC#CCNCC2CCc3ccccc3O2)c(O)c2n1CCC2` (stereo not given), the Ki in test [6] was greater than 1 µM.

`O=c1n(C/C=C/CNCC2CCc3ccccc3O2)c(O)c2n1CCC2` (stereo not given) displayed a Ki in test [1] greater than 1 µM.

In the case of `O=c1n(CCCCCCNCC2CCc3ccccc3O2)c(O)c2n1CCC2` (stereo not given), the Ki in test [2] and in test [1] was greater than 1 µM each time.

With `O=c1n(CCCCCNCC2CCc3ccccc3O2)c(O)c2n1CCC2` (stereo not given), the Ki in test [2] and in test [1] was greater than 1 µM in each case.

`O=c1n(CCCNCC2CCc3ccccc3O2)c(O)c2n1CCC2` (stereo not given): the Ki in test [2] and in test [1] was greater than 1 µM throughout.

In test [1], `O=c1scc(O)n1CCCCNCC1CCc2ccccc2O1` (stereo not given) yielded a Ki greater than 1 µM.

In test [6], `O=c1n(CCCCNCCc2ccccn2)c(O)c2n1CCC2` displayed a Ki greater than 1 µM.

Take `O=c1n(CCCCNCc2ccccn2)c(O)c2n1CCC2`: the Ki in test [6] is greater than 1 µM.

Consider `O=c1n(CCCCNCCc2cccs2)c(O)c2n1CCC2`, for which the Ki in test [6] was greater than 1 µM.

The molecule `O=c1n(CCCCNCc2cccs2)c(O)c2n1CCC2` had a Ki in test [6] greater than 1 µM.

In test [6], `O=c1n(CCCCNCCc2ccco2)c(O)c2n1CCC2` displayed a Ki greater than 1 µM.

In the case of `O=c1n(CCCCNCc2ccco2)c(O)c2n1CCC2`, the Ki in test [6] was greater than 1 µM.

On to `O=c1n(CCCCNCCc2ccccc2)c(O)c2n1CCC2`, for which, in test [6], the Ki was greater than 1 µM.

Regarding `O=c1n(CCCCNCc2ccccc2)c(O)c2n1CCC2`, in test [6], the inhibition constant Ki was greater than 1 µM.

Molecule `O=c1n(CCCCNCc2cccc3ccccc23)c(O)c2n1CCC2` registered a Ki in test [6] greater than 1 µM.

By Ki is commonly meant a dissociation constant, usually derived from enzyme kinetics or from competition with a known ligand. The low end stands for tighter binding, the high end for weaker binding.

Source of the values: BindingDB's records for doi:10.1021/jm2007886 (Universidad Complutense De Madrid, 2011).
